PG9 Ab binder – binds the HIV-1 gp120 antibody PG9. TR-FRET gp120-PG9 antibody binding. inhibition, % at 6.7 µM. hit rate 0.43% among 360,000. AID 624416; in the data active = inhibition above about 8.5%
NR1D1 modulator – Rev-erb alpha (human) modulation. hit rate 0.79% among 370,000. P20393. Rev-erbα–FITC-DNA binding, fluorescence polarization, 90 min. activity, % at 10 µM;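 active = activity above about 14%, limit read from the data; passing the limit was not always enough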;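 also: 0% = DMSO wells with 35 nM protein and 100% = DMSO wells with 750 nM protein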
Target sequence (P20393 whole entry, looked up): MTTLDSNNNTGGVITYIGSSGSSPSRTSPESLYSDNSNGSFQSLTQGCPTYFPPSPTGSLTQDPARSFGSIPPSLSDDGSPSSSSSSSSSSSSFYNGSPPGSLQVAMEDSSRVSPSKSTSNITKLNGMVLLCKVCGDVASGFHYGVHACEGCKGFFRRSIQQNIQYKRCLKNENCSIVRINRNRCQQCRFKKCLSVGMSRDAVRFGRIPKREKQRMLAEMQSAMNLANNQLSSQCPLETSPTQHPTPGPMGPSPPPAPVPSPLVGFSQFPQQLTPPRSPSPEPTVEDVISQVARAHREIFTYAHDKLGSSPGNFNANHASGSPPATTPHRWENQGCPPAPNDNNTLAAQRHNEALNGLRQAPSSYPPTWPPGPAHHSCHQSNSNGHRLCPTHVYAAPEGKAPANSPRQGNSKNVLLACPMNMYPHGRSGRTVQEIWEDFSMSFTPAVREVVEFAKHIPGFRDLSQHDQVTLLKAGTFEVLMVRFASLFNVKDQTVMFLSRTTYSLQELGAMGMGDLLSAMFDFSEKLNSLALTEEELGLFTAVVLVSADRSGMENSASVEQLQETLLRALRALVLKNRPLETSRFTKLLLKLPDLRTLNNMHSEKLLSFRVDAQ
NR2E3 ag-1 – agonists of human nuclear receptor NR2E3; Q9Y5X4; GST-NR2E3/biotin-RetCOR TR-FRET, 1536-well; inhibition of corepressor binding, % at 4.78 µM; hit rate 0.12% among 320,000; AID 2300;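 active = percent inhibition above the cutoff of mean plus 3 SD of all tested compounds, set per screening campaign, cut at about 20% in these data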;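 also: 0% = DMSO wells and 100% = biotin wells as full block of FRET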
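Material: NR2E3–RetCOR corepressor complex / Incubation: Compound–protein incubation for 5 h at 4 °C / Dosing: compound at 4.8 µM, single dose / Detection: time-resolved FRET / Benchmarks: high control biotin, low control 0.6% DMSO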
NR2E3 ag-2 – human photoreceptor-specific nuclear receptor agonism; inhibition of corepressor binding, % at 3.98 µM; AID 602229; hit rate 0.35% among 360,000; CHO-S Gal4-NCOR/VP16-NR2E3 two-hybrid, luciferase;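 active = inhibition above the mean of all tested compounds plus 3 SD, cut at about 70% in these data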;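 also: 0% = DMSO with NR2E3 transfected cells and 100% = cells lacking NR2E3 construct; higher means lower luciferase signal from less NR2E3 corepressor binding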
Rev-erbA confirm – Rev-erb alpha (human) modulation, hit confirmation. Rev-erb alpha FITC-DNA binding, fluorescence polarization, 90 min. hit rate 61% among 3,000. activation, % at 25 µM. shares compounds with NR1D1 modulator;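 active = activation at or above a set limit, or at least 3 SD above the negative control mean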;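 also: 0% = 35 nM protein with DMSO and 100% = 750 nM protein high control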
RORg counter – affects RORgamma DNA binding in a Rev-erb alpha counter-screen; hit rate 8% among 910; purified RORgamma protein-FITC-DNA binding, fluorescence polarization; shares compounds with NR1D1 modulator; IC50, µM;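 active = Compounds whose fitted half-maximal concentration for disrupting protein-DNA binding is below 10 micromolar; the record names Rev-erb in its text, so the target is in doubt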
An asterisk follows results filed as active; i = inactive; / = no result shown. An excerpt weighted towards active compounds, which were near 1.5% of everything screened.

SMILES | PG9 Ab binder | NR1D1 modulator | NR2E3 ag-1 | NR2E3 ag-2 | Rev-erbA confirm | others
COC(=O)Cn1c(C)c(/C=C/c2cc[n+](C)cc2)c2ccccc21 | -9.6 | 154.1* | / | -15.1 | 113.7* | RORg counter=>40
Cc1ccccc1C(=O)NC1CCCCN(Cc2cccc(Cl)c2)C1=O (stereo not given) | / | 4.1 | / | / | /
O=C(Nc1ccc2oc(-c3ccccc3F)nc2c1)c1ccc2c(c1)OCCO2 | -1.2 | 15.0* | 2.3 | -41.4 | 12.5
CN1C(=O)/C(=C/C=C2\SCCN2C)N(C)C1=S | -37.3 | 51.0* | / | -15.9 | 22.1*
O=C(COc1ccccc1/C=C1\SC(=O)NC1=O)Nc1ccccc1 | -2.0 | -4.4 | 1.8 | 11.9 | /
Cc1ccc(C)c2nc(SCC(=O)N3CCCc4ccccc43)c(C#N)cc12 | -0.7 | 60.6* | -4.1 | 14.6 | 72.2* | RORg counter=>40
Cc1cc(=O)oc2cc(OCC3CC(c4ccc(Cl)cc4)=NO3)ccc12 (stereo not given) | -1.0 | 79.6* | 6.0 | 23.4 | 71.6* | RORg counter=i
COC(=O)Cn1c(=O)c(=O)n(CC(=O)OC)c2ccccc21 | -3.4 | -5.6 | 0.4 | -7.0 | /
CCN(Cc1cn(Cc2ccccc2)nn1)S(=O)(=O)c1ccc(F)cc1Br | / | -4.8 | / | / | /
CNc1nc(SCC(=O)Nc2ccc(Cl)c(Cl)c2)nc(N2CCOCC2)n1 | 0.3 | -4.6 | 3.0 | -33.7 | /
O=C1c2ccccc2C(Nc2ccc(S(=O)(=O)N3CCCCC3)cc2)N1c1ccccn1 (stereo not given) | -0.8 | 24.7* | 3.8 | -29.3 | 21.3*
COc1cc(/C=C2\SC(=O)N(CCNC(=O)c3sc4cc(F)ccc4c3Cl)C2=O)cc(OC)c1OC | 0.8 | 72.1* | 1.6 | -24.7 | 32.2* | RORg counter=i
Cc1occc1-c1nnc(SCC(=O)Nc2ccncc2)n1-c1ccccc1 | / | 5.9 | / | / | /
CCOC(=O)Cc1csc(NC(=O)CSc2nc(-c3ccccc3)c(C#N)c(=O)[nH]2)n1 | 0.2 | -1.1 | 12.1 | -8.3 | /
CCOc1ccc(NC(=O)CCSc2ccc(C)cc2)cc1 | -0.4 | 1.4 | 2.8 | -13.3 | /
COC(=O)c1ccc2nc(-c3ccc(F)cc3)c(Cc3ccccc3C(F)(F)F)n2c1 | 0.1 | 20.7* | / | -2.9 | -4.9
CN(C)c1ccc(C(=O)OCC(=O)NCCNC(=O)COC(=O)c2ccc(N(C)C)cc2)cc1 | -3.7 | 6.4 | -1.5 | -7.1 | /
CCOC(=O)c1c(NC(=O)c2nc3n(n2)C(C(F)F)CC(C)N3)sc2c1CCCC2 (stereo not given) | 0.1 | 21.9* | 0.4 | -10.1 | 6.9
Cc1ccc(-c2nnc(NCc3nc4ccccc4[nH]3)c3ccccc23)cc1S(=O)(=O)N1CCOCC1 | / | / | -2.6 | 23.9 | /
CCn1c2ccccc2c2cc(C3C(C#N)=C(C)NC(C)=C3C#N)ccc21 | -1.0 | 101.5* | 3.9 | -0.6 | 62.8* | RORg counter=>40
O=C1NC(Cc2ccccc2)c2nc3ccc(Cl)cc3c(=O)n2-c2cc3ccccc3cc21 (stereo not given) | -0.9 | 21.5* | / | -11.7 | 1.9
O=C(Cn1c2ccccc2c(=O)c2ccccc21)Nc1ccccc1F | 6.2 | 1.2 | -10.5 | -20.5 | /
COc1ccc(NC(=O)NC23CC4(C)CC(C)(CC(C)(C4)C2)C3)cc1 | -0.8 | 4.4 | -3.6 | -21.4 | /
COC(=O)[C@H](C(C)C)N(Cc1cn(Cc2ccc(C)cc2)nn1)S(=O)(=O)c1ccc(F)cc1Br | / | 2.9 | / | / | /
CC(C)[C@H](NC(=O)CC1CCCC1)C(=O)N1CCC[C@H]1C(=O)NCCc1ccccc1Cl | -0.8 | -6.9 | / | / | /
SMILES | PG9 Ab binder | NR1D1 modulator | NR2E3 ag-1 | NR2E3 ag-2 | Rev-erbA confirm | others
CS(=O)(=O)N1CCC[C@]2(CC[C@@H](CCC#N)O2)C1 | / | -3.9 | / | / | /
Cc1cc(NC(=O)c2ccc(S(=O)(=O)N3CCCC3)cc2)nc2c1c(=O)oc1ccccc12 | -1.1 | 35.9* | / | -25.4 | 7.6
COc1ccccc1N(C)S(=O)(=O)c1ccc(Cl)c(C(=O)OCc2c(C)noc2C)c1 | 0.2 | 18.1* | -1.4 | 1.1 | 16.8
CCOC(=O)c1c(-c2cccs2)csc1NC(=O)c1ccco1 | -2.4 | 35.8* | 0.7 | -42.0 | 10.9
O=C(CCc1ccccc1)N[C@H]1[C@H](OCc2ccccc2)CCC[C@@]12C(=O)N(Cc1ccccc1)c1ccc(-c3ccsc3)cc12 | / | -7.1 | / | / | /
Cc1ccc(C)c2c1cc(C)c1nnc(SCC(=O)N3CCCc4ccccc43)n12 | 0.3 | -2.1 | 4.4 | -1.4 | /
CCOC(=O)c1nnn2c1nc(Nc1cccc(C(F)(F)F)c1)c1ccccc12 | -1.9 | 48.9* | 1.1 | 2.1 | 38.3* | RORg counter=>40
COC(=O)c1ccc(NC(=O)c2cn(-c3ccccc3)nc2-c2ccncc2)cc1 | 8.4 | 289.1* | 1.6 | -1.8 | 253.5* | RORg counter=>40
Fc1ccc(-n2nnc(-c3cccnc3)n2)cc1 | 0.4 | 4.5 | -2.0 | -77.4 | /
Cc1cccc(/N=C2/NC(=O)C(Cc3ccccc3)S2)n1 (stereo not given) | 7.7 | 5.0 | 3.5 | -23.3 | /
CCOC(=O)c1cnc(SCC(=O)Nc2ccc(NC(C)=O)c(OC)c2)nc1N | -2.4 | -0.4 | 0.7 | 3.6 | /
O=C(COc1ccc(Cl)cc1)Nc1cccc(-c2ccc(N3CCOCC3)nn2)c1 | 4.8 | 19.6* | 1.1 | -82.7 | 11.5
O=C(NC1CCCCN(Cc2cccc(C(F)(F)F)c2)C1=O)c1c(F)cccc1F (stereo not given) | / | 1.5 | / | / | /
CC[n+]1ccc(/C=C/c2c[nH]c3ccccc23)cc1 | -8.7 | 133.6* | -0.2 | 3.6 | 130.9* | RORg counter=>40
CCOC(=O)N(C)[C@H]1C[C@H]2c3[nH]c4ccccc4c3CCN2C(=O)[C@H]1[C@H](C)O | -2.0 | 0.5 | / | / | /
Cc1cccc(Cn2cc(COC(=O)N3CCCC3)nn2)c1 | / | -7.3 | / | / | /
CCN(c1ccccc1C)S(=O)(=O)c1cc2c3c(c1)CCC(=O)N3CCC2 | -1.6 | 27.6* | 2.4 | -18.6 | 41.2* | RORg counter=>40
O=[N+]([O-])c1ccc(NN=Cc2cccc3ccccc23)nc1 | -2.5 | -2.8 | / | -18.4 | /
O=C1c2ccccc2C(Nc2ccc(S(=O)(=O)N3CCOCC3)cc2)N1c1cccnc1 (stereo not given) | 0.8 | 4.2 | -0.3 | -38.8 | /
CCOC(=O)C1CCCN(C2=NC(=O)/C(=C/c3ccc(N(C)C)cc3)S2)C1 (stereo not given) | -13.7 | 26.8* | -0.1 | -41.5 | 16.1
N#Cc1cc2cc3c(cc2nc1SCC(=O)OC1CCCCC1)OCO3 | 0.5 | 78.7* | 1.0 | -17.0 | 38.2*
O=C(NCCc1ccc(Cl)cc1)c1ccc2nccnc2c1 | -1.0 | 13.8* | -1.7 | -134.3 | 5.2
Cc1cc(NC(=O)CSc2nc3c(C)ccc(C)c3cc2C#N)no1 | -13.8 | 74.5* | -0.2 | 1.2 | 36.2* | RORg counter=>40
Cc1cc(NC(=O)c2ccc(S(=O)(=O)N3CCOCC3)cc2)nc2c1c(=O)oc1ccccc12 | -1.5 | 36.2* | 1.7 | / | 16.3
C[C@@H]1CN([C@@H](C)COC(=O)C(C)(C)C)C(=O)c2cc(NC(=O)Nc3ccccc3)ccc2O[C@@H](C)CCCCO[C@H]1CN(C)S(=O)(=O)c1ccc(F)cc1 | / | -0.3 | / | / | /
Cc1ccc(-c2cnc(C3CC3)o2)cc1S(=O)(=O)Nc1ccccc1 | / | / | -0.7 | -1.6 | /
COc1ccc2c(c1)c(/C=C/c1cc[n+](C)cc1)cn2C | -21.8 | 100.3* | -12.1 | -8.1 | 78.6* | RORg counter=>40
O=C(NCc1ccc(F)c(F)c1)c1cccc2c(-c3cccnc3)coc12 | 0.3 | 8.5 | / | 6.5 | /
O=C(c1ccc(Br)o1)N1N=C(c2ccc(Cl)cc2)CC1c1ccco1 (stereo not given) | 0.0 | 23.6* | 1.2 | -21.3 | 5.1
C[C@H]1C2CC(OC(=O)NCCCc3ccccc3)C(C2)[C@H]2CCCCN21 (stereo not given in full) | / | 0.4 | / | / | /
